# UCH37 inh: blocks the human deubiquitinase UCH37 | Q9Y5K5 | purified proteasome/UCH37, Ub-AMC cleavage fluorescence | inhibition, % (no concentration beside the values) | hit rate 0.33% among 330,000;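 active = mean inhibition over replicate wells above about 20%, limit read from the data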
#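 Reagent: Ub-AMC substrate; assay system: Proteasome-associated human UCH37 deubiquitinase; controls: no-proteasome and no-compound wells; read-out: % inhibition of Ub-AMC cleavage fluorescence; timing: 30 min preincubation with enzyme, 25 min cleavage at room temperature; signal: AMC fluorescence from Ub-AMC cleavage, excitation 355 nm, emission 460 nm; buffer or medium: Tris-HCl pH 7.4 plus ovalbumin, ATP-MgCl2, DTT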
# PAD4 inh: blocks human protein arginine deiminase 4. AID 485272. inhibition, % at 6.36 µM. recombinant PAD4, RCA probe fluorescence polarization. hit rate 0.41% among 330,000. Q9UM07;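 active = percent inhibition above a cutoff equal to the mean of all tested compounds plus 3 SD, cut at about 15% in these data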
# Target sequence (Q9UM07 whole entry, looked up): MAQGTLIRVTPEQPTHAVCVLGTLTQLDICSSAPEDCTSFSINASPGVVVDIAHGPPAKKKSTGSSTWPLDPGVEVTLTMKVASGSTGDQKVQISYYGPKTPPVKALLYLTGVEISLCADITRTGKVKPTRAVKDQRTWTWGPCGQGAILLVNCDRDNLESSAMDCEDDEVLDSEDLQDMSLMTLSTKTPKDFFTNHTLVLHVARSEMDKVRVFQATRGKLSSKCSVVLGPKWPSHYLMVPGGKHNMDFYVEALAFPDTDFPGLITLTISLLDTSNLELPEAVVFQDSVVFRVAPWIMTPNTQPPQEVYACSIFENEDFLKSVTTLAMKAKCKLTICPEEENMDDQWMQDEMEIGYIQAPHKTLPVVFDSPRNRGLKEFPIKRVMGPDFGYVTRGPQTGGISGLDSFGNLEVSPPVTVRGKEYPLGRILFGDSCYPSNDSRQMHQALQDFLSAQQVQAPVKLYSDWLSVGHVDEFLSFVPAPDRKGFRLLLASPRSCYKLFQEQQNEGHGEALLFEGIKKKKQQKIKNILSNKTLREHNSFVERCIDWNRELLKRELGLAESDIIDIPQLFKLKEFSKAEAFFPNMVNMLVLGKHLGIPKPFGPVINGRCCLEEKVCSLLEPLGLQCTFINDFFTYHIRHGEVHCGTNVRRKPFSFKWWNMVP
# CTSL1 counter: cathepsin L1 inhibition, PFM18AAP counter-screen | recombinant F. hepatica cathepsin L1, Z-Leu-Arg-MCA fluorescence | inhibition, % at 5.96 µM | hit rate 0.49% among 300,000 | AID 1906;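 active = inhibition above the mean of all tested compounds plus 3 SD, set per screening campaign, cut at about 17% in these data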
# Apaf1 inhib: blocks human Apaf-1 apoptosome activity; O14727; reconstituted apoptosome caspase-3 activity, DEVD-Rh110 fluorescence; inhibition, % at 20 µM; hit rate 0.71% among 330,000; AID 489030; active = inhibition of at least 40% at 20 µM
#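 Medium: Hepes buffer, pH 7.5 / System: biochemical Apaf-1 apoptosome reconstitution / Measured by: Rh110 fluorescence, excitation 480 nm, emission 540 nm / Times: compound with Apaf-1, dATP, procaspase-3 30 min, then 50 min reaction, room temperature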
# PP5 primary: inhibitors of human protein phosphatase 5 (PP5); P53041; purified PP5c, OMFP substrate fluorescence; inhibition, % at 6.7 µM; hit rate 0.18% among 320,000; AID 1987;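 active = inhibition above the campaign's mean inhibition across all tested compounds plus 3 SD, cut at about 9.5% in these data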
# GSTO1 counter: GSTO1 inhibition, counter-screen for RBBP9 inhibitors. recombinant GSTO1, activity-based probe fluorescence polarization. P78417. inhibition, % at 5.96 µM. hit rate 1.1% among 300,000;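 active = inhibition above the campaign mean inhibition plus 3 SD, cut at about 35% in these data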
# Numbers stand for hits; i = inactive; nt = not tested or not shown. Most compounds without a hit are left out; they make up all but 2% or so of the library.
SMILES,UCH37 inh,PAD4 inh,CTSL1 counter,Apaf1 inhib,PP5 primary,GSTO1 counter
CC(=NN1C(=O)c2ccccc2NC1c1ccco1)c1ccccc1O (configuration not stated),i,nt,nt,nt,nt,nt
CC(OC(=O)c1cccc(Cl)c1)C(=O)NC1CCCCC1C (configuration not stated),i,i,i,i,i,i
COc1cc(C=NNC(=O)c2cccnc2)ccc1OS(=O)(=O)c1ccc(F)cc1,i,nt,nt,nt,nt,nt
CC(=NO)C(=NO)c1ccc(C)o1,i,nt,nt,nt,nt,nt
CCN1CCN(Cc2ccc(NC(=O)c3cc(NC(=O)c4ccno4)cc(OC)c3)cc2C(F)(F)F)CC1,i,i,i,i,i,i
CCCCOc1ccc(S(=O)(=O)N2CCN(c3ccc(N4CCN(CC)CC4)nn3)CC2)cc1,i,i,18,i,i,i
Fc1ccc(C2=Nc3cccc4cccc(c34)N2)cc1,i,i,i,i,i,i
COc1cccc(C(=O)NC(=S)Nc2ccccc2N2CCCC2)c1,i,i,23,i,i,i
O=C(CNC(=O)C1CCCCC1)OCc1cc(=O)oc2ccc3ccccc3c12,i,i,28.9,i,i,i
O=C(NCCN1CCOCC1)c1ccc2c(c1)N(Cc1ccccc1)C(=O)CS2,i,i,32.0,i,i,i
CCOc1ccc(N=Nc2c(=O)[nH]n3c(C)cc(C)nc23)cc1,24.6,i,i,i,i,i
COc1ccc(S(=O)(=O)N2CCC(C(=O)NCCC3=CCCCC3)CC2)cc1C,22.1,i,i,i,i,i
O=C(O)c1ccc(C=NNc2ncc(Cl)cc2Cl)cc1,i,nt,nt,nt,nt,nt
CCOC(=O)C(C#N)=c1sc(=C2C=Cc3ccccc3N2CC)c(=O)n1CC,i,nt,nt,nt,nt,nt
COc1cc(-n2nc(C)c3c2OC(N)=C(C#N)C3c2ccccc2)c(Cl)c(Br)c1O (configuration not stated),nt,26.0,i,i,i,i
C[C@H](CCC(=O)O)[C@H]1CC[C@H]2[C@@H]3[C@H](O)C[C@@H]4C[C@H](O)CC[C@]4(C)[C@H]3CC[C@]12C,i,i,i,i,i,i
COCCNC(=O)c1onc(CSc2cc(C)cc(C)c2)c1C(=O)O,34.0,i,i,i,i,i
CCCCN(C(=S)Nc1ccccc1)C1CCS(=O)(=O)C1 (configuration not stated),i,i,17.7,i,i,i
CCOC(=O)C(C(=O)OCC)N(C#N)c1nc(C)cc(C)n1,i,i,21.1,i,i,i
CCOC(=O)c1cnc(-n2nc(C)cc2C)nc1NC,i,i,i,i,i,i
CCCN(C(=O)Cn1ncc2c(=O)oc3ccccc3c21)c1cccc(C)c1,i,i,i,i,i,i
O=C(NN=Cc1ccc[nH]1)c1ccccc1[N+](=O)[O-],i,nt,nt,nt,nt,nt
CCNC(=S)NN=Cc1sccc1C,i,nt,nt,nt,nt,nt
O=C(O)C1C2CCC(O2)C1C(=O)Nc1cccc(Cl)c1 (configuration not stated),i,i,i,i,69.3,i
COc1cc(C=N/N=C2/NC(=O)C(c3ccccc3)S2)ccc1O (configuration not stated),i,nt,nt,nt,nt,nt
SMILES,UCH37 inh,PAD4 inh,CTSL1 counter,Apaf1 inhib,PP5 primary,GSTO1 counter
Cc1cc(C(=O)O)ccc1-n1c(C)cc(C=C2C(=O)c3ccccc3C2=O)c1C,i,i,18.9,i,i,i
O=S(=O)(N=CN1CCOCC1)c1ccc(Cl)cc1,i,nt,nt,nt,nt,nt
CCOC(=O)c1c(NC(=O)C(=O)NN=Cc2ccccc2O)sc2c1CCCCC2,i,nt,nt,nt,nt,nt
Cc1nn(Cc2ccc(Cl)cc2Cl)c(C)c1NC(=O)C1C2CCC(O2)C1C(=O)O (configuration not stated),i,i,i,i,46.0,i
CCc1ccc2c(Cl)c(C(=O)NN=Cc3c[nH]c4ccccc34)sc2c1,i,nt,nt,nt,nt,nt
COc1cccc(C=NNC(=O)c2cc3cc([N+](=O)[O-])ccc3s2)c1O,24.4,nt,nt,nt,nt,nt
O=C(NCc1ccco1)/C(=C/C=C/c1ccccc1)NC(=O)c1ccco1,i,i,27,i,i,i
CC(=O)c1ccc(N2CCN(C(=O)c3ccc(Cn4c(=S)[nH]c5ccc(N6CCOCC6)cc5c4=O)cc3)CC2)cc1,i,i,i,i,i,34.9
CNC(=O)/C(C#N)=C/c1ccc(-c2ccccc2[N+](=O)[O-])o1,i,i,i,i,i,i
C/C(=N\Nc1ccc(C)c(Cl)c1)c1ccncc1,nt,i,18.9,i,i,i
Cc1ccc(C)c2[nH]c(=O)c(C(c3nnnn3Cc3ccccc3)N3CCc4ccccc4C3)cc12 (configuration not stated),i,i,i,67,i,i
FC(F)(F)COc1nc(NN=Cc2cccnc2)nc(N2CCCCC2c2ccccn2)n1 (configuration not stated),i,nt,nt,nt,nt,nt
Cc1cc(=O)n2[nH]c(N)c(N=Nc3ccccc3)c2n1,i,i,i,nt,i,i
O=C(/C=C/c1ccc(O)c(O)c1)OC(Cc1ccc(O)c(O)c1)C(=O)O (configuration not stated),nt,i,i,i,i,55
C/C(=N\NC(N)=S)C1(C)CCCCC1,nt,i,29.7,i,i,i
CC1CC(C)CN(S(=O)(=O)c2ccc(NC(=S)NC(=O)c3ccccc3)cc2)C1 (configuration not stated),i,i,18.9,i,i,i
O=C1CC(CSc2ccc(Cl)cc2)=NN1,i,i,i,i,i,37.0
COc1ccc2c(c1)-c1c(ssc1=S)C(C)(C)N2C(=O)CSC1=NCCS1,i,i,i,i,i,i
CC(CC(=O)NCc1ccccc1)=NNC(N)=S,i,nt,nt,nt,nt,nt
CCOc1ccc(NC(=O)CN(C)C(=O)c2ccccc2OCc2c(C)noc2C)cc1OCC,i,i,i,57,i,i
COc1ccc(Cl)cc1S(=O)(=O)N1CCC(C(=O)NCCC2=CCCCC2)CC1,i,i,i,i,i,i
Cc1c(NS(=O)(=O)c2cc(C(=O)NCCN(C)C)ccc2Cl)c(=O)n(-c2ccccc2)n1C,i,i,i,i,i,37.1
CCCCCOC(=O)C1C2C=CC3(CN(c4ccccc4C)C(=O)C13)O2 (configuration not stated),i,i,19,i,i,i
COc1ccc(-c2cc3nc4ccccc4n3c(N)c2C#N)cc1,i,i,i,i,i,38
CCOC(=O)c1ccc(Nc2nc(N)c3cc(OC)c(OC)cc3n2)cc1,i,i,i,54,i,i
SMILES,UCH37 inh,PAD4 inh,CTSL1 counter,Apaf1 inhib,PP5 primary,GSTO1 counter
COc1cc(C(=O)O)ccc1O,i,i,i,i,i,i
Cc1cccc(NS(=O)(=O)c2ccc3c(c2)CCC(=O)N3)c1,i,i,i,i,i,i
CC1CCC(C(C)C)C(OC(=O)Cn2c(-c3ccc(Br)cc3)[n+](C)c3ccccc32)C1 (configuration not stated),i,i,i,i,i,i
Oc1ccccc1C=NNc1cc(N2CCCC2)nc(N2CCCC2)n1,i,nt,nt,nt,nt,nt
O=C(Nc1ccccc1)c1ccc(Cn2cc(C(F)(F)F)ccc2=O)cc1,i,i,i,i,i,i
Cc1cc(C)n(N=Cc2cc(Cl)cc(Cl)c2O)c(=O)c1,i,nt,nt,nt,nt,nt
CC(CCC(C)C(C)(C)C)[C@@H]1CC[C@H]2C3C[C@H](OS(O)(=S)=S)[C@H]4C[C@H](OS(O)(=S)=S)[C@@H](OS(O)(=S)=S)C[C@]4(C)[C@H]3CC[C@]12C (some centres not stated) (tested in a mixture with another compound),nt,i,nt,86.8,nt,nt
CC(CC(=O)Nc1ccc(Cl)c(Cl)c1)=NNC(=O)Cc1ccccc1,i,nt,nt,nt,nt,nt
COC(=O)c1ccc(-c2ccco2)n1Cc1nc(-c2ccc(OC)c(OC)c2)oc1C,i,i,19.4,i,i,i
Cc1nn(C(=O)CCC(=O)NCc2ccccc2Cl)c2ccccc12,i,i,19.5,i,i,i

# From PubChem
